The values that follow come from publication PMC12334608 (Nature Communications, 2025).

Substitutions are numbered along the chain they refer to. Names and notes keep the numbering of the source. Like-named read-outs stand apart in the source and are kept apart here. Where only a bound is given, the exact number is not on record here.

Series [1] addresses T1, ACOX-1.1 (Caenorhabditis elegans, UniProt O62140).
T1 sequence (O62140 1-674): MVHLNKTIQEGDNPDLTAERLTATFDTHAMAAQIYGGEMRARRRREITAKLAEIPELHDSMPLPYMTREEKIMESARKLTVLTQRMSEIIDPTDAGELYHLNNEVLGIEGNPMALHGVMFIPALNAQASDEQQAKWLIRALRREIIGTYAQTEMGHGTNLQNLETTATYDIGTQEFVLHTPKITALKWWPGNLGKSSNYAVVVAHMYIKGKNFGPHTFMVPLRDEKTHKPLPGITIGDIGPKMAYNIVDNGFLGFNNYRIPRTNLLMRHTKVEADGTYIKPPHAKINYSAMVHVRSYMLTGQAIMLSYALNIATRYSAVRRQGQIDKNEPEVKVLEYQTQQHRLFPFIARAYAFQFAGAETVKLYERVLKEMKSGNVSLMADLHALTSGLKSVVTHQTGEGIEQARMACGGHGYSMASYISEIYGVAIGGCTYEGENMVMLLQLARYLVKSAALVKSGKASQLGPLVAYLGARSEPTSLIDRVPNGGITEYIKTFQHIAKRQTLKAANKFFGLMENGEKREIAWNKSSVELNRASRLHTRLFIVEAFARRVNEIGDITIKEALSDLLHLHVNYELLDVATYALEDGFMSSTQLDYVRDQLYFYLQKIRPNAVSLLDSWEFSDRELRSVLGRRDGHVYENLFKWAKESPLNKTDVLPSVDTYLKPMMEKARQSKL
Briefly: Enzyme-coupled kinetic assay, wild-type ACOX-1.1 as purified. Type of series: biochemical, C. elegans. Particulars: for rescue of the time-dependent decrease in enzymatic activity: incubation with FAD plus nucleotide, compared with ATP.

In series [2] the target is T2, apo ACOX-1.1 (Caenorhabditis elegans, UniProt O62140).
T2 sequence (O62140 1-674): T1 sequence (O62140 1-674)
Briefly: Enzyme-coupled kinetic assay, wild-type apo ACOX-1.1. Type of series: biochemical, C. elegans.

In series [3] the target is T1, ACOX-1.1. Kind of series: FAD koff rate by fluorescence polarization. Type of series: binding, C. elegans. The following applies: read-out: koff of FAD. A digest of the protocol: (§1)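 FAD-bound, non-dialyzed enzyme at 5 μM was run in triplicate. FAD fluorescence anisotropy was recorded in polarization mode on a plate reader over 1 h, with 5 μM FAD alone as the gain/focus control. koff was obtained by fitting to a dissociation kinetics equation. Preparations were 46% (wild type) and 66% (E434A) FAD-bound per dimer.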

The subject of series [4] is ACOX-1.1(E434A). Kind of series: FAD koff rate by fluorescence polarization. Type of series: binding, C. elegans. The gist of the method: as §1
Series [5] concerns the target T2, apo ACOX-1.1. Briefly: FAD and ATP dissociation constants by fluorescence polarization. Type of series: binding, C. elegans.
For series [6], the target named is T3, ACOX-1.1(R343Q) (Caenorhabditis elegans, UniProt O62140, R343Q).
T3 sequence (O62140 1-674 R343Q): T1 sequence (O62140 1-674) with R343Q
Kind of series: Enzyme-coupled kinetic assay, ACOX-1.1. Type of series: biochemical, C. elegans.

Series [7] deals with T4, ACOX-1.1(R343A) (Caenorhabditis elegans, UniProt O62140, R343A).
T4 sequence (O62140 1-674 R343A): T1 sequence (O62140 1-674) with R343A
Briefly: Enzyme-coupled kinetic assay, ACOX-1.1. Type of series: biochemical, C. elegans.

Series [8] deals with the molecule itself. Briefly: SEC.

On to `Nc1ncnc2c1ncn2[C@@H]1O[C@H](COP(=O)(O)OP(=O)(O)O)[C@@H](O)[C@H]1O` [ADP], for which the “rescue of the time-dependent decrease in enzymatic activity” value (“rescue of the time-dependent decrease” for short) in series [1] is “None of these nucleotides are able to rescue the time-dependent decrease in enzymatic activity as well as ATP”.
Still for that read-out and setting: the result for `Nc1ncnc2c1ncn2[C@@H]1O[C@H](COP(=O)(O)O)[C@@H](O)[C@H]1O` [AMP] reads “None of these nucleotides are able to rescue the time-dependent decrease in enzymatic activity as well as ATP”.
`Cc1cc2nc3c(=O)[nH]c(=O)nc-3n(C[C@H](O)[C@H](O)[C@H](O)COP(=O)(O)OP(=O)(O)OC[C@H]3O[C@@H](n4cnc5c(N)ncnc54)[C@H](O)[C@@H]3O)c2cc1C` [FAD]: the “FAD needed to obtain a similar amount of rescue with FAD alone” value in series [1] (no ATP) was “at least 100 μM”. The EC50 was 0.385 µM in series [2] (EC50 for FAD (high-affinity site), 350 μM ATP, 95% CI: 358–476 nM); 13 µM in series [2] (lower EC50 for FAD, absence of ATP, 95% CI: 6.1–27.5 μM); 177 µM in series [2] (read-out: EC50 for FAD (low-affinity site), estimated, 350 μM ATP, 95% CI: 74–203 μM); above 1000 µM in series [6]; above 1000 µM in series [7]. Besides, the koff in series [3] is 0.000536 s⁻¹. Also, in series [4] (ACOX-1.1(E434A)), the “time in which about half of the bound FAD is lost” value is recorded as “about half of the bound FAD is lost in an hour”. Besides, in series [4] (catalytic mutant ACOX-1.1(E434A), 5 μM), the “koff of FAD” value was 0.0002 s⁻¹. In series [5] (KD of ACOX-1.1 for FAD, in the presence of ATP (350 μM)), the Kd is around 0.45 µM. Besides, the “KD of ACOX-1.1 for FAD” value in series [5] (in the absence of ATP) is “could not be measured because it is too high”.
With `Nc1nc2c(ncn2[C@@H]2O[C@H](COP(=O)(O)OP(=O)(O)OP(=O)(O)O)[C@@H](O)[C@H]2O)c(=O)[nH]1` [GTP], in series [1], the “rescue of the time-dependent decrease” value is “None of these nucleotides are able to rescue the time-dependent decrease in enzymatic activity as well as ATP”.
As for `Nc1ncnc2c1ncn2[C@H]1C[C@H](O)[C@@H](COP(=O)(O)OP(=O)(O)OP(=O)(O)O)O1` [deoxy-ATP], the “rescue of the time-dependent decrease” value in series [1] is given as “None of these nucleotides are able to rescue the time-dependent decrease in enzymatic activity as well as ATP”.

B1: ACOX-1.1(H396G) (enzyme, C. elegans, UniProt O62140 1-674, looked up)
chain: T1 sequence (O62140 1-674) with H396G
As for B1, the “stoichiometry N” value in series [8] stood at 2.

B2: ACOX-1.1(R536E) (enzyme, C. elegans, UniProt O62140 1-674, looked up)
chain: T1 sequence (O62140 1-674) with R536E
As for B2, the “stoichiometry N” value in series [8] came out at 2.
